Results: ChEMBL document CHEMBL1150393, “Evaluation of radiolabeled (hetero)aromatic analogues of N-(2-diethylaminoethyl)-4-iodobenzamide for imaging and targeted radionuclide therapy of melanoma” (J Med Chem, 2008)

Columns and labels:
[1] = Biodistribution in Stomach content of C57BL/6 mouse bearing mouse B16-F0 cells at 0.74 to 0.92 MBq, iv after 3 hrs; assay type: ADME, organism-based; settings: in vivo
In short: (§1)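 Male C57BL6 mice with s.c. left-flank B16-F0 melanoma (5 × 10⁵ cells in PBS). Two mice per time point frozen in liquid nitrogen after CO₂ sacrifice. Eight 40 µm whole-body cryosections per mouse read by multiwire proportional counter. cpm/mm² converted to kBq/g and expressed as %ID/g.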

Blood [2] = test: Biodistribution in blood of C57BL/6 mouse bearing mouse B16-F0 cells at 0.74 to 0.92 MBq, iv after 6 hrs; assay type: ADME, organism-based; settings: in vivo; in short: as §1
[3] = Ratio of drug level in tumor to brain of C57BL/6 mouse bearing mouse B16-F0 cells at 0.74 to 0.92 MBq, iv after 1 hr; assay type: ADME, organism-based; settings: in vivo
In short: (§2)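 Tumour and organ radioactive concentrations came from whole-body cryosection counting (40 µm slices, eight per mouse, two mice per time) after tail-vein injection of the [¹²⁵I]-labelled compound (0.1 µmol) into male C57BL6 mice bearing s.c. B16-F0 melanoma. Each value is the ratio of the tumour concentration to the organ concentration.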

Pancreas = test: Biodistribution in pancreas of C57BL/6 mouse bearing mouse B16-F0 cells at 0.74 to 0.92 MBq, iv after 1 hr; assay type: ADME, organism-based; settings: in vivo; in short: as §1
[4] = Drug excretion in mouse B16-F0 cells bearing C57BL/6 mouse urine at 0.74 to 0.92 MBq, iv after 72 hrs; assay type: ADME, organism-based; settings: in vivo
In short: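 Urine was collected from two B16-F0 tumour-bearing C57BL6 mice for up to 72 h after iv tail-vein injection of the [¹²⁵I]-labelled compound (0.1 µmol). Samples were counted to give cumulative urinary excretion as %ID.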

Spleen [5] = test: Biodistribution in spleen of C57BL/6 mouse bearing mouse B16-F0 cells at 0.74 to 0.92 MBq, iv after 6 hrs; assay type: ADME, organism-based; settings: in vivo
In short: (§3)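 [¹²⁵I]-labelled compound given iv by tail vein (0.1 µmol per mouse) to male C57BL6 mice bearing s.c. B16-F0 flank tumours (5 × 10⁵ cells in PBS). Two mice per time point were killed by CO₂, frozen in liquid nitrogen and cut into 40 µm cryosections, eight slices per mouse. Slice radioactivity was read on a multiwire proportional counter, converted to kBq/g and reported as %ID/g.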

Muscle tissue = test: Biodistribution in muscle of C57BL/6 mouse bearing mouse B16-F0 cells at 0.74 to 0.92 MBq, iv after 6 hrs; assay type: ADME, organism-based; settings: in vivo; in short: as §1
[6] = Ratio of drug level in tumor to liver of C57BL/6 mouse bearing mouse B16-F0 cells at 0.74 to 0.92 MBq, iv after 1 hr; assay type: ADME, organism-based; settings: in vivo; in short: as §2
[7] = Biodistribution in Stomach content of C57BL/6 mouse bearing mouse B16-F0 cells at 0.74 to 0.92 MBq, iv after 24 hrs; assay type: ADME, organism-based; settings: in vivo; in short: as §1
Lung [8] = test: Biodistribution in lung of C57BL/6 mouse bearing mouse B16-F0 cells at 0.74 to 0.92 MBq, iv after 6 hrs; assay type: ADME, organism-based; settings: in vivo; in short: as §1
[9] = Ratio of drug level in tumor to lung of C57BL/6 mouse bearing mouse B16-F0 cells at 0.74 to 0.92 MBq, iv after 6 hrs; assay type: ADME, organism-based; settings: in vivo; in short: as §2
[10] = Biodistribution in tumor of C57BL/6 mouse bearing mouse B16-F0 cells at 0.74 to 0.92 MBq, iv after 24 hrs; assay type: ADME, organism-based, Neoplasm; settings: in vivo; in short: as §3
[11] = Biodistribution in uvea of C57BL/6 mouse bearing mouse B16-F0 cells at 0.74 to 0.92 MBq, iv after 3 hrs; assay type: ADME, organism-based, Uveal tract; settings: in vivo; in short: as §3
Liver [12] = test: Biodistribution in liver of C57BL/6 mouse bearing mouse B16-F0 cells at 0.74 to 0.92 MBq, iv after 1 hr; assay type: ADME, organism-based; settings: in vivo; in short: as §1
[13] = Biodistribution in tumor of C57BL/6 mouse bearing mouse B16-F0 cells at 0.74 to 0.92 MBq, iv after 1 hr; assay type: ADME, organism-based, Neoplasm; settings: in vivo; in short: as §3
Kidney [14] = test: Biodistribution in kidney of C57BL/6 mouse bearing mouse B16-F0 cells at 0.74 to 0.92 MBq, iv after 3 hrs; assay type: ADME, organism-based; settings: in vivo; in short: as §1
[15] = Biodistribution in uvea of C57BL/6 mouse bearing mouse B16-F0 cells at 0.74 to 0.92 MBq, iv after 24 hrs; assay type: ADME, organism-based, Uveal tract; settings: in vivo; in short: as §3
Blood [16] = test: Biodistribution in blood of C57BL/6 mouse bearing mouse B16-F0 cells at 0.74 to 0.92 MBq, iv after 3 hrs; assay type: ADME, organism-based; settings: in vivo; in short: as §1
[17] = Biodistribution in Stomach content of C57BL/6 mouse bearing mouse B16-F0 cells at 0.74 to 0.92 MBq, iv after 6 hrs; assay type: ADME, organism-based; settings: in vivo; in short: as §1
Kidney [18] = test: Biodistribution in kidney of C57BL/6 mouse bearing mouse B16-F0 cells at 0.74 to 0.92 MBq, iv after 1 hr; assay type: ADME, organism-based; settings: in vivo; in short: as §1
[19] = Biodistribution in uvea of C57BL/6 mouse bearing mouse B16-F0 cells at 0.74 to 0.92 MBq, iv after 6 hrs; assay type: ADME, organism-based, Uveal tract; settings: in vivo; in short: as §3
Spleen [20] = test: Biodistribution in spleen of C57BL/6 mouse bearing mouse B16-F0 cells at 0.74 to 0.92 MBq, iv after 1 hr; assay type: ADME, organism-based; settings: in vivo; in short: as §3
[21] = Ratio of drug level in tumor to lung of C57BL/6 mouse bearing mouse B16-F0 cells at 0.74 to 0.92 MBq, iv after 3 hrs; assay type: ADME, organism-based; settings: in vivo; in short: as §2
Lung [22] = test: Biodistribution in lung of C57BL/6 mouse bearing mouse B16-F0 cells at 0.74 to 0.92 MBq, iv after 3 hrs; assay type: ADME, organism-based; settings: in vivo; in short: as §1
[23] = Biodistribution in uvea of C57BL/6 mouse bearing mouse B16-F0 cells at 0.74 to 0.92 MBq, iv after 1 hr; assay type: ADME, organism-based, Uveal tract; settings: in vivo; in short: as §3
Brain = test: Biodistribution in brain of C57BL/6 mouse bearing mouse B16-F0 cells at 0.74 to 0.92 MBq, iv after 3 hrs; assay type: ADME, organism-based; settings: in vivo; in short: as §1
[24] = Partition coefficient, log P in phosphate buffer solution at pH 7.4; assay type: physicochemical
In short: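 Shake-flask partition: 50 µM [¹²⁵I]-labelled compound in phosphate buffer pH 7.4 was mixed with 2 mL n-octanol. Each phase was γ-counted, P was taken as the octanol/buffer activity ratio, and log P was reported.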

Blood [25] = test: Biodistribution in blood of C57BL/6 mouse bearing mouse B16-F0 cells at 0.74 to 0.92 MBq, iv after 1 hr; assay type: ADME, organism-based; settings: in vivo; in short: as §1
Liver [26] = test: Biodistribution in liver of C57BL/6 mouse bearing mouse B16-F0 cells at 0.74 to 0.92 MBq, iv after 6 hrs; assay type: ADME, organism-based; settings: in vivo; in short: as §1
Lung [27] = test: Biodistribution in lung of C57BL/6 mouse bearing mouse B16-F0 cells at 0.74 to 0.92 MBq, iv after 1 hr; assay type: ADME, organism-based; settings: in vivo; in short: as §1
[28] = Biodistribution in tumor of C57BL/6 mouse bearing mouse B16-F0 cells at 0.74 to 0.92 MBq, iv after 6 hrs; assay type: ADME, organism-based, Neoplasm; settings: in vivo; in short: as §3
[29] = Ratio of drug level in tumor to liver of C57BL/6 mouse bearing mouse B16-F0 cells at 0.74 to 0.92 MBq, iv after 3 hrs; assay type: ADME, organism-based; settings: in vivo; in short: as §2
Thyroid gland [30] = test: Biodistribution in thyroid of C57BL/6 mouse bearing mouse B16-F0 cells at 0.74 to 0.92 MBq, iv after 3 hrs; assay type: ADME, organism-based; settings: in vivo; in short: as §3
Thyroid gland [31] = test: Biodistribution in thyroid of C57BL/6 mouse bearing mouse B16-F0 cells at 0.74 to 0.92 MBq, iv after 6 hrs; assay type: ADME, organism-based; settings: in vivo; in short: as §3

Row | Compound | Drug uptake [1] [% ID/g] | Drug uptake (Blood [2]) [% ID/g] | Ratio [3] | Activity [4] [%] | Drug uptake (Spleen [5]) [% ID/g] | Drug uptake (Muscle tissue) [% ID/g] | Ratio [6] | Drug uptake [7] [% ID/g] | Drug uptake (Lung [8]) [% ID/g] | Ratio [9] | Drug uptake [10] [% ID/g] | Drug uptake [11] [% ID/g] | Drug uptake (Liver [12]) [% ID/g] | Drug uptake [13] [% ID/g] | Drug uptake (Kidney [14]) [% ID/g] | Drug uptake [15] [% ID/g] | Drug uptake (Blood [16]) [% ID/g] | Drug uptake [17] [% ID/g] | Drug uptake (Kidney [18]) [% ID/g] | Drug uptake [19] [% ID/g] | further results
1 | CCN(CC)CCNC(=O)c1ccc2cc([125I])ccc2n1.Cl.Cl | 34.72 | 5.91 | 10.02 | 80.7 | 7.6 | 0.95 | 1.8 | 2.33 | 5.32 | 3.23 | 12.1 | 33.1 | 10.92 | 19.6 | 12.59 | 22.27 | 5.57 | 65.36 | 11.82 | 36.62 | Drug uptake (Pancreas): 9.8 % ID/g; Drug uptake (Spleen [20]): 11.56 % ID/g; Ratio [21]: 4.54; Drug uptake (Lung [22]): 5.58 % ID/g; Drug uptake [23]: 32.71 % ID/g; Drug uptake (Brain): 0.83 % ID/g; logD [24]: 1.87; Drug uptake (Blood [25]): 7.01 % ID/g; Drug uptake (Liver [26]): 7.11 % ID/g; Drug uptake (Lung [27]): 9.41 % ID/g; Drug uptake [28]: 17.2 % ID/g; Ratio [29]: 2.85
2 | CCN(CC)CCNC(=O)c1ccc([125I])nc1.Cl.Cl | 42.71 | 3.71 | 24.2 | 67.3 | 2.35 | 0.53 | 3.01 | 1.46 | 3.21 | 2.17 | 2.7 | 12.69 | 5.14 | 15.5 | 3.26 | 6.07 | 4.22 | 50.21 | 6.08 | 11.5 | Drug uptake (Pancreas): 3.94 % ID/g; Drug uptake (Thyroid gland [30]): 59.09 % ID/g; Drug uptake (Spleen [20]): 5.44 % ID/g; Ratio [21]: 2.34; Drug uptake (Lung [22]): 3.96 % ID/g; Drug uptake [23]: 16.66 % ID/g; Drug uptake (Brain): 0.22 % ID/g; logD [24]: -0.29; Drug uptake (Blood [25]): 6.67 % ID/g; Drug uptake (Liver [26]): 2.09 % ID/g; Drug uptake (Thyroid gland [31]): 7.92 % ID/g; Drug uptake (Lung [27]): 7.59 % ID/g; Drug uptake [28]: 7 % ID/g; Ratio [29]: 3.08
3 | CCN(CC)CCNC(=O)c1cc2cc([125I])ccc2o1.Cl | 16.07 | 1.28 | 6 | 21.4 | 11.34 | 0.19 | 1.36 | 1.61 | 1.45 | 13.3 | 5 | 20.11 | 6.44 | 8.8 | 3.09 | 9.95 | 1.91 | 10.06 | 6.5 | 13.91 | Drug uptake (Thyroid gland [30]): 22.43 % ID/g; Drug uptake (Spleen [20]): 10.68 % ID/g; Ratio [21]: 5.9; Drug uptake (Lung [22]): 1.92 % ID/g; Drug uptake [23]: 28.64 % ID/g; Drug uptake (Brain): 0.24 % ID/g; logD [24]: 1.57; Drug uptake (Blood [25]): 3.57 % ID/g; Drug uptake (Liver [26]): 1.77 % ID/g; Drug uptake (Thyroid gland [31]): 40.63 % ID/g; Drug uptake (Lung [27]): 5.17 % ID/g; Drug uptake [28]: 7.8 % ID/g; Ratio [29]: 2.74
4 | CCN(CC)CCNC(=O)c1cc2cc([125I])ccc2[nH]1.Cl | 18.52 | 0.67 | 1.69 | 21.5 | 1.68 | 0.31 | 0.7 | 2.1 | 1.7 | 5.79 | 8.2 | 12.78 | 11.86 | 8.3 | 4.19 | 8.81 | 0.79 | 21.84 | 4.19 | 13.2 | Drug uptake (Pancreas): 7.15 % ID/g; Drug uptake (Spleen [20]): 8.09 % ID/g; Ratio [21]: 2.95; Drug uptake (Lung [22]): 3.46 % ID/g; Drug uptake [23]: 11.7 % ID/g; Drug uptake (Brain): 1.73 % ID/g; logD [24]: 1.69; Drug uptake (Blood [25]): 1.6 % ID/g; Drug uptake (Liver [26]): 3.63 % ID/g; Drug uptake (Lung [27]): 14.41 % ID/g; Drug uptake [28]: 9.8 % ID/g; Ratio [29]: 1.96
